What was measured:
[1] = target: T1, 5-hydroxytryptamine receptor 2C (Rattus norvegicus, UniProt P08909); assay: Inhibition constant against rat 5-hydroxytryptamine 2C receptor using [3H]mesulergine as radioligand with the compound (10 uM) dissolved in DMSO
T1 sequence (P08909 whole entry): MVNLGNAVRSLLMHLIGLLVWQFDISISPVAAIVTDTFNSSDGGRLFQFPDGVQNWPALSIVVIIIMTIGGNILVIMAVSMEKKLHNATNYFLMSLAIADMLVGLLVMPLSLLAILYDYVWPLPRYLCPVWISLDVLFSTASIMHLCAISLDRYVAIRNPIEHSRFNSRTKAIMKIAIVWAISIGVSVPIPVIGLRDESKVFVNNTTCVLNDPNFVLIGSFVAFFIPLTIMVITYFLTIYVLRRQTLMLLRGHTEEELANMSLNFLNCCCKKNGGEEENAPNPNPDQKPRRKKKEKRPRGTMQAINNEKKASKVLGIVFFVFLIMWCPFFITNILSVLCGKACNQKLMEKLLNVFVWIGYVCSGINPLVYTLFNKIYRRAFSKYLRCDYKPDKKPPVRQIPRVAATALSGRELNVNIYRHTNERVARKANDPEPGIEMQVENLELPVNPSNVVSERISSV
How it was run: (§1)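 Competition binding with [3H]ketanserin (5-HT2A), [3H]mesulergine (5-HT2C) or [3H]LSD (5-HT2B) on receptor preparations. Compounds in 10% DMSO were first screened at a single concentration as duplicate determinations, each run in duplicate. Compounds giving >50% inhibition of specific binding were then tested in duplicate from 1 to 100,000 nM. Ki is the mean ± SD of computer-derived estimates, N = 4.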

[2] = target: T2, 5-hydroxytryptamine receptor 2B (Homo sapiens, UniProt P41595); assay: Inhibition constant against human 5-hydroxytryptamine 2B receptor using [3H]LSD as radioligand with the compound (10 uM) dissolved in DMSO; how it was run: as §1
[3] = target: T3, 5-hydroxytryptamine receptor 2C (Homo sapiens, UniProt P28335); assay: Inhibition constant against human 5-hydroxytryptamine 2C receptor [VGI isoforms] using [3H]mesulergine as radioligand with the compound (10 uM) dissolved in DMSO; how it was run: as §1
T3 sequence (P28335 whole entry): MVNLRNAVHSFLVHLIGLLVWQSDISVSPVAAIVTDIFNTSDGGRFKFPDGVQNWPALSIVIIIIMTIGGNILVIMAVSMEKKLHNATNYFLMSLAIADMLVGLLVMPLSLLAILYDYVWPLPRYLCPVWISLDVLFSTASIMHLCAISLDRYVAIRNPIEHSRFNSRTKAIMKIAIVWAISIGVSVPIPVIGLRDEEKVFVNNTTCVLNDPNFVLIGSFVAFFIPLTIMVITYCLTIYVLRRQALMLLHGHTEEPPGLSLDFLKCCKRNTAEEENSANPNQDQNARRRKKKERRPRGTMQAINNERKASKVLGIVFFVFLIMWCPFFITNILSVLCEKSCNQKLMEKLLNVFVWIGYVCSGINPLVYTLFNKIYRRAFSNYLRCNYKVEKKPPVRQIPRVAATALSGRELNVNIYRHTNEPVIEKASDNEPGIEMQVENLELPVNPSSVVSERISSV

[4] = target: T3, 5-hydroxytryptamine receptor 2C; assay: Inhibition constant against human 5-hydroxytryptamine 2C receptor [INI isoforms] using [3H]mesulergine as radioligand with the compound (10 uM) dissolved in DMSO; how it was run: as §1
[5] = target: 5-hydroxytryptamine receptor 2A (Rattus norvegicus, UniProt P14842); assay: Inhibition constant against rat 5-hydroxytryptamine 2A receptor using [3H]ketanserin as radioligand with the compound (10 uM) dissolved in DMSO; how it was run: as §1
[6] = target: T4, 5-hydroxytryptamine receptor 2A (Homo sapiens, UniProt P28223); assay: Inhibition constant against human 5-hydroxytryptamine 2A receptor using [3H]ketanserin as radioligand with the compound (10 uM) dissolved in DMSO; how it was run: as §1
[7] = target: T2, 5-hydroxytryptamine receptor 2B; assay: Antagonistic activity against accumulation of [3H]inositol phosphate in cells transiently expressing human 5-hydroxytryptamine 2B receptor determined by phosphoinositide hydrolysis assay; assay type: functional; conditions: filed as antagonist
How it was run: (§2)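 Phosphoinositide hydrolysis assay with human receptors, 5-HT2A and 5-HT2C expressed stably and 5-HT2B transiently. Cells were loaded overnight with [3H]inositol (15 Ci/mmol; 1 mCi/mL as supplied) in inositol-free DMEM without serum.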

[8] = target: T5, 5-hydroxytryptamine receptor 2C (Homo sapiens) (UniProt P28335); assay: Antagonistic activity against accumulation of [3H]inositol phosphate in cells stably expressing human 5-hydroxytryptamine 2C receptor determined by phosphoinositide hydrolysis assay; assay type: functional; conditions: filed as antagonist; how it was run: as §2
T5 sequence (whole entry): T3 sequence (P28335 whole entry)

[9] = target: T4, 5-hydroxytryptamine receptor 2A; assay: Antagonistic activity against accumulation of [3H]-inositol phosphate in cells stably expressing human 5-hydroxytryptamine 2A receptor determined by phosphoinositide hydrolysis assay; assay type: functional; conditions: filed as antagonist; how it was run: as §2
[10] = target: T4, 5-hydroxytryptamine receptor 2A; assay: Effective concentration required for accumulation of [3H]inositol phosphate in cells stably expressing human 5-hydroxytryptamine 2A receptor determined by phosphoinositide hydrolysis assay; assay type: functional
How it was run: (§3)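 Phosphoinositide hydrolysis measured in cells expressing human 5-HT2A (stable) or 5-HT2B (transient) receptors, loaded overnight with [3H]inositol (15 Ci/mmol; 1 mCi/mL as supplied) in serum-free, inositol-free DMEM. Where SD is given, N ≥ 3.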

[11] = target: T3, 5-hydroxytryptamine receptor 2C; assay: Effective concentration required for accumulation of [3H]inositol phosphate in cells stably expressing human 5-hydroxytryptamine 2C receptor determined by phosphoinositide hydrolysis assay; assay type: functional
[12] = target: T2, 5-hydroxytryptamine receptor 2B; assay: Effective concentration required for accumulation of [3H]inositol phosphate in cells transiently expressing human 5-hydroxytryptamine 2B receptor determined by phosphoinositide hydrolysis assay; assay type: functional; how it was run: as §3

T2 sequence (P41595 whole entry, canonical isoform): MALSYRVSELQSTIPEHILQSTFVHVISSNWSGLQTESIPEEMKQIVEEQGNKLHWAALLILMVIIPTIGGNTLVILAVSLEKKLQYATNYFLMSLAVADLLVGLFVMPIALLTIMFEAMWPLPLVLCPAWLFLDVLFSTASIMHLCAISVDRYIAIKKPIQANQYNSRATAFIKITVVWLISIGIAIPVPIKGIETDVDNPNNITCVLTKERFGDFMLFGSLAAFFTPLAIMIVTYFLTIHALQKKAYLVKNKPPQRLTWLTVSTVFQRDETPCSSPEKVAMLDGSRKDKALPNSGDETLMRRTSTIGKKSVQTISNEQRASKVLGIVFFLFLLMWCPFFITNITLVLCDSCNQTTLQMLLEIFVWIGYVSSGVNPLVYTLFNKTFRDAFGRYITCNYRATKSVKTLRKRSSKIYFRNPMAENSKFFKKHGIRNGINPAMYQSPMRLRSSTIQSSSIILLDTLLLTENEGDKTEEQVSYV
5-hydroxytryptamine receptor 2A (Rattus norvegicus, UniProt P14842), sequence (P14842 whole entry): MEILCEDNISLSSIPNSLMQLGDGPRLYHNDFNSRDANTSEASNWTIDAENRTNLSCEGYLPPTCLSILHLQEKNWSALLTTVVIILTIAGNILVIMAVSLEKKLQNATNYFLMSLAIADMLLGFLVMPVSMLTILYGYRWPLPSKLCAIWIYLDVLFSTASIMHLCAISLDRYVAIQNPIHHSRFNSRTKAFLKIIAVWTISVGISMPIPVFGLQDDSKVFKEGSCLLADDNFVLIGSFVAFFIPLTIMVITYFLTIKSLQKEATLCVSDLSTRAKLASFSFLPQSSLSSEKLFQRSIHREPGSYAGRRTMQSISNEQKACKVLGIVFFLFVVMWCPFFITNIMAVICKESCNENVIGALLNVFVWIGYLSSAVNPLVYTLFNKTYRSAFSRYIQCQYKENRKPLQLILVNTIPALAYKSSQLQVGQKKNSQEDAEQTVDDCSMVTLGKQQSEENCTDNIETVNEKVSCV
T4 sequence (P28223 whole entry): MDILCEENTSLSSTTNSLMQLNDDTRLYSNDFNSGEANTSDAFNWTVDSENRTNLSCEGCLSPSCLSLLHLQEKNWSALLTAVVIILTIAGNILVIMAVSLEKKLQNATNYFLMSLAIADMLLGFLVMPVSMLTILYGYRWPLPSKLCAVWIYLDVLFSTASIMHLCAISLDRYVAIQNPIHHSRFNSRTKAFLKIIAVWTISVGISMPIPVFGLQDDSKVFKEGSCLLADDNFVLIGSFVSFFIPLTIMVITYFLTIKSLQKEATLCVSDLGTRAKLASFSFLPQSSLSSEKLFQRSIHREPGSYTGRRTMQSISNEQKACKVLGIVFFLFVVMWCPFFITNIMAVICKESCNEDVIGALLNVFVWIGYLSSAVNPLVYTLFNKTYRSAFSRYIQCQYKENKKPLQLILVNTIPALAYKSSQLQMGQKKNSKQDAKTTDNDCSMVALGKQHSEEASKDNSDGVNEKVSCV

Row | Compound | Ki [1] | Ki [2] | Ki [3] | Ki [4] | Ki [5] | Ki [6] | Activity [7] | Activity [8] | Activity [9] | EC50 [10] | EC50 [11] | EC50 [12]
1 | CN(C)CCc1cn(C)c2cccc(OP(=O)(O)O)c12 | > 10000 nM | 5500 nM | 540 nM | > 10000 nM | > 10000 nM | > 10000 nM | – | – | – | – | – | –
2 | CC(Cc1c[nH]c2cccc(O)c12)N(C)C (centres undefined) | – | 745 nM | – | 126 nM | – | 982 nM | – | – | – | – | – | –
3 | CCCCn1cc(CCN(C)C)c2c(OP(=O)(O)O)cccc21 | 5700 nM | 170 nM | 210 nM | 73 nM | > 10000 nM | 3000 nM | Antagonist | Antagonist | Antagonist | – | – | –
4 | Cc1[nH]c2cccc(O)c2c1CCN(C)C | 1280 nM | – | 539 nM | – | 1680 nM | 122 nM | – | – | – | – | – | –
5 | Oc1cccc2[nH]cc(CCN3CCCC3)c12 | – | 423 nM | 1770 nM | 275 nM | – | 429 nM | – | – | – | – | – | –
6 | CN(C)Cc1cn(C)c2cccc(O)c12 | – | 1240 nM | 125 nM | 87 nM | – | 498 nM | – | – | – | – | – | –
7 | CN(C)CCc1c[nH]c2cc(O)ccc12 | 19000 nM | 6300 nM | 6800 nM | > 10000 nM | > 10000 nM | 7600 nM | – | – | – | – | – | –
8 | CCCCn1cc(CCN(C)C)c2c(O)cccc21 | 15.7 nM | 5.8 nM | 14 nM | 4.4 nM | 200 nM | 310 nM | – | – | – | 32 nM | 595 nM | –
9 | CN(C)CCCc1c[nH]c2cccc(O)c12 | – | 98 nM | 84 nM | 1110 nM | – | 588 nM | – | – | – | – | – | –
10 | CN(C)CCc1c[nH]c2cccc(F)c12 | 359 nM | 8.39 nM | 84 nM | 82 nM | 1010 nM | 335 nM | – | – | – | 949 nM | 99 nM | 1180 nM
11 | CN(C)Cc1c[nH]c2cccc(O)c12 | 49 nM | 1240 nM | 12.6 nM | 24 nM | 834 nM | 923 nM | Antagonist | Antagonist | Antagonist | – | – | –
12 | Oc1cccc2[nH]cc(CCN3CCCc4ccccc43)c12 | 1450 nM | 5570 nM | – | 468 nM | 8370 nM | – | – | – | – | – | – | –
13 | CN(C)CCn1ccc2c(O)cccc21 | 9350 nM | – | 4200 nM | 2180 nM | > 10000 nM | – | – | – | – | – | – | –
14 | CN(C)CCc1cn(C)c2cccc(O)c12 | 48 nM | 38 nM | 33 nM | 7 nM | 590 nM | 900 nM | – | – | – | 633 nM | 12 nM | –
15 | CN1CCN(CCc2c[nH]c3cccc(O)c23)CC1 | > 10000 nM | 116 nM | – | 103 nM | 6900 nM | 9750 nM | – | – | – | – | – | –
16 | CN(C)CCc1c[nH]c2cccc(OP(=O)(O)O)c12 [PSILOCYBIN] | – | – | – | – | – | – | – | – | – | 3480 nM | 506 nM | –
